Assay results from PMC6311382 (Angewandte Chemie (International ed. in English), 2015).

Columns and labels:
[1] = tested on: wild-type H. pylori transmigration; assay: Transwell migration assay across polarized MKN-28 epithelial layer; format: cell-based, Helicobacter pylori; conditions: 50 μM, 24 h, MKN-28 cells
Outline: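 Wild-type H. pylori crossing a polarized epithelial layer of human gastric adenocarcinoma MKN-28 cells in a transwell system, followed for 24 h with test compound at two concentrations. Transmigrated bacteria are read as colony-forming units. Significance at 24 h is tested by one-way ANOVA (Dunnett) against the untreated control.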

[2] = tested on: wild-type Campylobacter jejuni transmigration; assay: Transwell migration assay, Campylobacter jejuni; format: cell-based; conditions: 50 and 100 μM, 24 h
Outline: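 Transmigration of wild-type Campylobacter jejuni is followed over 24 h with test compound at two concentrations. Bacteria are counted as colony-forming units. N = 3 independent experiments. Significance at 24 h is tested by one-way ANOVA (Dunnett) against the untreated control.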

[3] = format: physicochemical; conditions: dynamic light scattering
H. pylori HtrA [4] = target: T1, H. pylori HtrA (Helicobacter pylori, UniProt G2J5T2); assay: SPR binding affinity and kinetics to HtrA
T1 sequence (G2J5T2 18-475): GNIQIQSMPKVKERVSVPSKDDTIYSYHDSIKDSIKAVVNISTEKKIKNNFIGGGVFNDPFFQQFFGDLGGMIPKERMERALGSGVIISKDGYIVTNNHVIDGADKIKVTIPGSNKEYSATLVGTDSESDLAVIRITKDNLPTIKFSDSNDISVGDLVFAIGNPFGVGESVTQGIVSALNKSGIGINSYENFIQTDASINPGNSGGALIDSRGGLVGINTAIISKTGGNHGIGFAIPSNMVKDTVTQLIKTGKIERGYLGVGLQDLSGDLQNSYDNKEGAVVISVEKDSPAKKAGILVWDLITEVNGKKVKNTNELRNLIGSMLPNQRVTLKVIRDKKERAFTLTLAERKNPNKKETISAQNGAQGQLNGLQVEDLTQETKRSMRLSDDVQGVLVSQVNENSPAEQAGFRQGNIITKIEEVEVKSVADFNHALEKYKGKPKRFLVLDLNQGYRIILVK

H. pylori HtrA [5] = target: T1, H. pylori HtrA; assay: Western blot analysis of recombinant E-cadherin cleavage by HtrA; format: biochemical
Outline: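 Recombinant full-length 130 kDa E-cadherin is incubated with H. pylori HtrA and test compound at a range of concentrations. HtrA proteolysis is read by Western blot as generation of the roughly 90 kDa soluble E-cadherin fragment.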

H. pylori HtrA [6] = target: T1, H. pylori HtrA; assay: 1H STD NMR binding experiment; conditions: 10 μM HtrA

Row | Structure (SMILES) | inhibition of H. pylori transmigration [1] | inhibition of C. jejuni transmigration, compared with H. pylori [2] | solubility kinetic [3] [µM] | koff (H. pylori HtrA [4]) [s⁻¹] | LE (ligand efficiency) (H. pylori HtrA [4]; = −1.4 logKD/(number of non-hydrogen atoms)) | proteolytic activity of HtrA (H. pylori HtrA [5]; at 50 μM) | concentration at which inhibition of E-cadherin cleavage is seen (H. pylori HtrA [5]; recombinant E-cadherin) [µM] | saturation transfer / binding to HtrA (H. pylori HtrA [6])
1 | Cc1ccc(C)n1[C@@H](Cc1ccc(-c2ccc(C(=O)O)o2)cc1)C(=O)O [Compound 2] | significant effects | strikingly dissimilar outcome | > 100 | 1.8 | 0.24 | blocked | 10 | direct binding
2 | CO[C@@H]1O[C@H](CO)[C@@H](O)[C@H](O)[C@H]1O [β-methyl-D-glucoside, reference compound] | – | – | – | – | – | – | – | no saturation transfer
